According to publication PMC11220656 (JAC-Antimicrobial Resistance, 2024):

Legend:
E. coli strain pb3 [1] = assay: Growth curve inhibition, clinical strain pb3; assay type: cell-based, Escherichia coli; details: for Concentration giving significant growth inhibition of pb3: 2-fold serial dilution 40 to 5 µM, triplicates, compared with WT peptide; for Effect on growth of pb3 (in words): AMP at 40 µM
Method in brief: (§1)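 Overnight E. coli clinical isolate cultures in Mueller–Hinton broth (150 rpm, 37°C) diluted 1:100 in MHB, with test peptide at 40 µM or in a 2-fold series from 40 to 5 µM, in triplicate. OD600 read every 30 min for 24 h with continuous shaking. Log-phase linear values were log2-transformed against time, slope taken as growth rate, normalized to a no-peptide control, and compared with wild-type peptide by Student's t test.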

E. coli strain pb15 [2] = assay: Growth curve inhibition, clinical strain pb15; assay type: cell-based, Escherichia coli; details: for Effect on growth of pb15 (in words): AMP at 40 µM
Method in brief: as §1

[3] = tested on: clinically derived E. coli strains pb3, pb15 and pb35; assay: Growth inhibition across the clinical strains pb3, pb15 and pb35; assay type: cell-based, Escherichia coli; details: AMP at 40 µM
Method in brief: as §1

E. coli strain pb35 = assay: Growth curve inhibition, clinical strain pb35; assay type: cell-based, Escherichia coli; details: for Effect on growth of pb35 (in words): AMP at 40 µM
Method in brief: as §1

E. coli strain pb3 [4] = details: strain pb3, urinary tract infection; ref Basra et al. 15; cited from earlier work
E. coli strain pb5 = details: strain pb5, respiratory; ref Basra et al. 15; cited from earlier work
E. coli strain pb15 [5] = details: strain pb15, blood; ref Basra et al. 15; cited from earlier work
[6] = 2-fold serial dilution 40 to 5 µM, triplicates, compared with WT peptide

| Molecule | Concentration giving significant growth inhibition of pb3 (E. coli strain pb3 [1]) [µM] | Growth inhibition across all three clinical strains (in words) [3] | Effect on growth of pb3 (in words) (E. coli strain pb3 [1]) | Effect on growth of pb15 (in words) (E. coli strain pb15 [2]) | Effect on growth of pb35 (in words) (E. coli strain pb35) | further results |
| --- | --- | --- | --- | --- | --- | --- |
| ILPWDWPWWPWRR [IndoK5D] | 20 | equivalent response across all three strains |  |  |  | Concentration giving significant growth inhibition of pb15 (E. coli strain pb15 [2]; [6]): 10 µM |
| ILPWCWPWWPWRR [IndoK5C] |  |  | greater effect | reduced but still significant effect | greater effect |  |
| CC(C)(O/N=C(\C(=O)N[C@@H]1C(=O)N2C(C(=O)[O-])=C(C[n+]3ccccc3)CS[C@H]12)c1csc(N)n1)C(=O)O [CAZ, ceftazidime] |  |  |  |  |  | CAZ MIC (E. coli strain pb3 [4]): 4 µg/mL; CAZ MIC (E. coli strain pb5): 0.5 µg/mL; CAZ MIC (E. coli strain pb15 [5]): 128 µg/mL |
| ILPWKWPWWPWRR [indolicidin, reference compound] |  |  |  |  |  | Dose-response of growth inhibition of pb3 (in words) (E. coli strain pb3 [1]; serial dilution 40 to 5 µM): not inhibited across the concentrations tested |
| ILPWAWPWWPWRR [IndoK5A] |  |  | greater effect | reduced but still significant effect | greater effect |  |
| ILPWLWPWWPWRR [IndoK5L] | 20 | equivalent response across all three strains |  |  |  | Concentration giving significant growth inhibition of pb35 (E. coli strain pb35; [6]): 20 µM |
